Assay results reported in ChEMBL document CHEMBL3758117, “Discovery of indeno[1,2-b]quinoxaline derivatives as potential anticancer agents” (Eur J Med Chem, 2016).
pIC50: −log10 of the molar value. Calls of active or inactive are those of the source. The rule behind the calls is not given here.

Legend:
[1] = Cell cycle arrest in human HuH7 cells assessed as accumulation at sub G1 phase at 5 uM for 24 hrs by propidium iodide staining based flow cytometry (reference value: 1.3 +/- 0.7%); type: functional; conditions: Huh-7
[2] = Antiproliferative activity against human HuH7 cells after 72 hrs by XTT assay; type: functional, cell-based; conditions: Huh-7, 72 h
Outline: (§1)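 Cells kept as monolayers in DMEM with 10% FBS, penicillin, streptomycin and amphotericin at 37°C, 5% CO2. Seeded at 5 x 10³ cells/well and exposed to compound for 72 h in medium with 10% FBS. XTT plus electron-coupling reagent added, 4 h at 37°C, absorbance read at 492 nm. Percent of control growth uses mean absorbance (n = 3). The 50% value is taken from the linear portion of the curve.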

[3] = tested on: MRC5; assay: Selectivity index, ratio of IC50 for human MRC5 cells to IC50 for human MDA-MB-231 cells; type: functional
[4] = Cell cycle arrest in human HuH7 cells assessed as accumulation at G1 phase at 10 uM for 24 hrs by propidium iodide staining based flow cytometry (reference value: 62.1 +/- 1.4%); type: functional; conditions: Huh-7
[5] = Downregulation of cyclin D1 expression in human HuH7 cells at 1 to 10 uM after 24 hrs by immunoblot analysis; type: functional, cell-based; conditions: Huh-7
Outline: (§2)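 Huh-7 cells were treated with DMSO or compound at 1, 5 and 10 μM for 24 h. Cells were lysed in NP-40 buffer with protease and phosphatase inhibitors, and protein was measured by Bradford. Lysate protein was resolved by SDS-PAGE and transferred to PVDF. Membranes were blocked in 5% milk, probed with primary antibodies for 2 h and secondary antibodies for 30 min, and detected by ECL, with β-actin as loading control.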

[6] = Cell cycle arrest in human HuH7 cells assessed as accumulation at S phase at 5 uM for 24 hrs by propidium iodide staining based flow cytometry (reference value: 11.4 +/- 2.4%); type: functional; conditions: Huh-7
[7] = Cell cycle arrest in human HuH7 cells assessed as accumulation at G1 phase at 5 uM for 24 hrs by propidium iodide staining based flow cytometry (reference value: 62.1 +/- 1.4%); type: functional; conditions: Huh-7
[8] = Effect on total protein expression of Akt in human HuH7 cells at 1 to 10 uM after 24 hrs by immunoblot analysis; type: cell-based; conditions: huh-7, 24 h; outline: as §2
[9] = tested on: MDA-MB-231; assay: Antiproliferative activity against human MDA-MB-231 cells after 72 hrs by XTT assay; type: functional, cell-based; conditions: MDA-MB-231, 72 h; outline: as §1
[10] = Downregulation of cyclin A expression in human HuH7 cells at 1 to 10 uM after 24 hrs by immunoblot analysis; type: functional, cell-based; conditions: Huh-7; outline: as §2
[11] = tested on: MRC5; assay: Antiproliferative activity against human MRC5 cells after 72 hrs by XTT assay; type: cell-based; conditions: MRC5, 72 h; outline: as §1
[12] = Induction of apoptosis in human HuH7 cells assessed as upregulation of activated caspase 7 at 1 to 10 uM after 24 hrs by Western blot analysis; type: functional, cell-based; conditions: Huh-7; outline: as §2
[13] = Cell cycle arrest in human HuH7 cells assessed as accumulation at S phase at 10 uM for 24 hrs by propidium iodide staining based flow cytometry (reference value: 11.4 +/- 2.4%); type: functional; conditions: Huh-7
[14] = target: RAC-alpha serine/threonine-protein kinase (Homo sapiens) (UniProt P31749); assay: Inhibition of AKT1 phosphorylation in human HuH7 cells at 1 to 10 uM after 24 hrs by immunoblot analysis; type: cell-based; conditions: Huh-7; outline: as §2
Chain of RAC-alpha serine/threonine-protein kinase (Homo sapiens) (P31749 whole entry): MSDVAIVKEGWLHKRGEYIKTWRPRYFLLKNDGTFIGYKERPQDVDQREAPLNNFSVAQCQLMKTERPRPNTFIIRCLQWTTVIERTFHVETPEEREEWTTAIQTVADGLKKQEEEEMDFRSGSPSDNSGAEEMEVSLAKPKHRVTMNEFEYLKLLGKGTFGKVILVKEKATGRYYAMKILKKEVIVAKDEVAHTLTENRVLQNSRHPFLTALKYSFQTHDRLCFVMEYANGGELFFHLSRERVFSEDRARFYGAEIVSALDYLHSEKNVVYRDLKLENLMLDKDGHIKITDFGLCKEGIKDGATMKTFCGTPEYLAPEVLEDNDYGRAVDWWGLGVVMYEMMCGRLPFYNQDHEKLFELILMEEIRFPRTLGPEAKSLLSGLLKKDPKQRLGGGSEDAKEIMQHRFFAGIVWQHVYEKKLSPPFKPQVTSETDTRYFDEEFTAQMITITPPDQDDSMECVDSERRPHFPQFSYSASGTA

[15] = Induction of apoptosis in human HuH7 cells assessed as upregulation of activated caspase 3 at 1 to 10 uM after 24 hrs by Western blot analysis; type: functional, cell-based; conditions: Huh-7; outline: as §2
[16] = tested on: Huh-7; assay: Induction of apoptosis in human HuH7 cells assessed as cell shrinkage at 5 uM after 24 hrs by light microscopy; type: functional, cell-based
[17] = tested on: MRC5; assay: Selectivity index, ratio of IC50 for human MRC5 cells to IC50 for human PC3 cells; type: functional
[18] = Cell cycle arrest in human HuH7 cells assessed as accumulation at subG1 phase at 1 uM for 24 hrs by propidium iodide staining based flow cytometry (reference value: 1.3 +/- 0.7%); type: functional; conditions: Huh-7
[19] = tested on: Huh-7; assay: Selectivity index, ratio of IC50 for human MRC5 cells to IC50 for human HuH7 cells; type: functional
[20] = tested on: Huh-7; assay: Antitumor activity against human HuH7 cells xenografted in zebrafish assessed as reduction in tumor size after 24 to 48 hrs post injection by fluorescence microscopy; type: functional, cell-based
Outline: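 About 100 Huh-7 cells were implanted into the yolk sac of anesthetized 48 hpf zebrafish embryos. Embryos were then kept in water containing compound at 0.1 to 2.0 μg/ml for 24 and 48 h post-injection. Embryos were imaged by fluorescence microscopy, with red fluorescence intensity taken as proportional to xenograft tumor size.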

pIC50 [9]: 6.06 | inhibition [14]: Active
SMILES: CN(C)CCCNC(=O)c1cccc2nc3c(nc12)-c1ccccc1/C3=N\OCCCN(C)C.Cl
Activity [1]: 11.5% | pIC50 [2]: 6.19 | Ratio IC50 [3]: 36.22 | Activity [4]: 30.4% | Activity [5]: Active | Activity [6]: 30.5% | Activity [7]: 35.1% | Activity [8]: Non-toxic | Activity [10]: Active | pIC50 [11]: 4.50 | Activity [12]: Dose-dependent effect | Activity [13]: 38.4% | Activity [15]: Dose-dependent effect | Activity [16]: Active | Ratio IC50 [17]: 38.43 | Activity [18]: 3.8% | Ratio IC50 [19]: 49.23 | inhibition [20]: Dose-dependent effect
